Published values pooled from the literature.
Protocols differ between the studies behind these lines.
Target: Cyclin-dependent kinase-like 1 (CDKL1, Homo sapiens, UniProt Q00532)

SMILES | effect on | technique | concentration | remaining binding [%]
C[C@@H](c1ccc(-n2cnc3c(N)ncnc32)cc1)N1CCc2nn(C)c(Cc3ccccc3)c2C1=O | binding | competition with immobilised ligand | 0.1 µM | 58
CN(C)c1ncc(F)c(-c2cnn3ncccc23)n1 | binding |  | 1 µM | 100
Cc1nccc(COC(=O)N2C[C@@H]3[C@@H](CNC(=O)c4ccc5[nH]nnc5c4)[C@@H]3C2)n1 | cell-free assay | competition with immobilised ligand | 1 µM | 81
COc1ccnn2ncc(-c3ccnc(N(C)C)n3)c12 | binding |  | 1 µM | 87
O=C(c1ccc(Nc2nccc(-c3cc4ccccc4s3)n2)cc1)N1CCC(N2CCCC2)CC1 | binding | competition with immobilised ligand | 1 µM | 71
O=C(Nc1c[nH]nc1C(=O)NC1CCNCC1)c1cc(F)cc(F)c1 | binding | competition with immobilised ligand | 1 µM | 95
c1ccc(N2CCN(Cc3nc4ccccc4[nH]3)CC2)nc1 | binding | competition with immobilised ligand | 1 µM | 78
COc1ncc2cc3ccccc3nc2c1C#N | binding | competition with immobilised ligand | 5 µM | 100
Cc1cnn2ncc(-c3ccnc(N(C)C)n3)c2c1 | binding |  | 1 µM | 73
CNC(=O)[C@@H]1CC[C@@H](n2c(-c3ccc4cnccc4c3)nc3ccc(C(=O)NCc4cccc(C(N)=O)c4)cc32)C1 | binding | competition with immobilised ligand | 1 µM | 90
CN(C)c1nccc(-c2cnc3ncccn23)n1 | binding |  | 1 µM | 100
O=C(c1ccc(Nc2ncc(Cl)c(-c3ccc(Cl)s3)n2)cc1)N1CCC(N2CCCC2)CC1 | binding | competition with immobilised ligand | 1 µM | 32
CC(=O)Nc1c(C(C)=O)c(=O)n(C)c2nc(-c3ccc(Cl)cc3Cl)c(-c3ccc(Cl)cc3)cc12 | cell-free assay | competition with immobilised ligand | 1 µM | 100
FC(F)(F)Oc1cccc(-c2cnc3ccc(-c4ccncc4)nn23)c1 | cell-free assay | competition with immobilised ligand | 5 µM | 68
Cc1cc(-n2nc(Cc3cc(F)cc(C(F)(F)F)c3)nc2C)ccc1C(N)=O | cell-free assay | competition with immobilised ligand | 1 µM | 71
C[C@H]1CCN(c2nccc(-c3cnn4ncccc34)n2)C1 | binding |  | 1 µM | 62
CCS(=O)(=O)c1cc2cc(C[C@](O)(CC(C)(C)c3ccc(F)cc3C(N)=O)C(F)(F)F)[nH]c2cn1 | cell-free assay | competition with immobilised ligand | 1 µM | 81
C=CC(=O)N1CCC(C(=O)NCC(=O)N2CCN(c3nc(-c4cnc(N)nc4C(F)F)nc(N4CCOCC4)n3)CC2)CC1 | binding | competition with immobilised ligand | 1 µM | 90
Cc1nc(N2CC[C@@H](O)C2)ncc1-c1cc(C(F)(F)F)cc2[nH]ncc12 | binding | competition with immobilised ligand | 1 µM | 77
O=C(c1ccc(Nc2ncc(Cl)c(-c3cc4ccccc4s3)n2)cc1)N1CCC(N2CCCC2)CC1 | binding | competition with immobilised ligand | 1 µM | 51
